Screening results as filed in PubChem.
Compounds with a hit are over-represented: about 3.9% of the library has one in this group of screens.
SR-BI uptake up = activators of SR-BI mediated HDL lipid uptake | AID 504775 | 320,000 compounds, 0.096% hits | activation, % at 12.5 µM | CHO ldlA[mSR-BI] cells, DiI-HDL uptake fluorescence, 3 h; 100 = double the neutral-control signal;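 active = mean replicate activation of at least 60% and every replicate at or above 60%; inconclusive = mean or all-replicate condition met, but not both; inactive = mean below 60% and not all replicates reaching 60%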
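System: CHO ldlA[mSR-BI] cells / Medium: HEPES-buffered (25 mM, pH 7.4) F12 plus 0.5% BSA / Probe or stimulus: labelled HDL, 10 µg/mL / Doses: single compound concentration, delivered by pin transfer / Schedule: 3 h, 37 °C / Measured by: DiI fluorescence, bottom read / Measure: cell-associated DiI fluorescence as measure of HDL uptake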
SR-BI HDL uptake = blocks mouse SR-BI lipid uptake from DiI-HDL | inhibition, % at 12.5 µM | AID 488896 | ldlA[mSR-BI] CHO cells, DiI-HDL uptake fluorescence, 3 h | 320,000 compounds, 0.96% hits | Q61009;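 active = mean replicate inhibition of at least 70% and a set share of replicates each scoring 70 or more; inconclusive = meets just one of the two criteria; inactive = fails both criteria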
AHR act = activators of human aryl hydrocarbon receptor. P35869. AHR-responsive luciferase reporter cells, luminescence. activation, % at 5 µM. 320,000 compounds, 2.5% hits; in the data active = activation above about 47%
HIF activator = HIF pathway transcriptional activation; activation, % at 7.5 µM (by protocol); 300,000 compounds, 0.32% hits; U2OS HRE-luciferase reporter, luminescence; normalized: DMSO 0%, desferrioxamine 100%;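 active = mean activation of at least 10% of the iron chelator positive control signal, with at least half of replicates also reaching 10%; inconclusive = mean and replicate majority disagree about reaching 10%; inactive = mean and most replicates under 10%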
ABCB6 inh MLPCN = inhibitors of human ABC transporter ABCB6. Q9NP58. K562-ABCB6 porphyrin accumulation, flow cytometry, 1 h; stronger effect = lower value. fluorescence ratio to DMSO, % at 10 µM. 360,000 compounds, 0.19% hits;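 active = fluorescence ratio to DMSO below 75%, the collection mean minus 3 SD; inconclusive = too few cells collected in the well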;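 note: signal is porphyrin accumulated inside mitochondria; lower ratio means ABCB6 inhibition with less porphyrin fluorescence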
Target sequence (Q9NP58 whole entry, looked up): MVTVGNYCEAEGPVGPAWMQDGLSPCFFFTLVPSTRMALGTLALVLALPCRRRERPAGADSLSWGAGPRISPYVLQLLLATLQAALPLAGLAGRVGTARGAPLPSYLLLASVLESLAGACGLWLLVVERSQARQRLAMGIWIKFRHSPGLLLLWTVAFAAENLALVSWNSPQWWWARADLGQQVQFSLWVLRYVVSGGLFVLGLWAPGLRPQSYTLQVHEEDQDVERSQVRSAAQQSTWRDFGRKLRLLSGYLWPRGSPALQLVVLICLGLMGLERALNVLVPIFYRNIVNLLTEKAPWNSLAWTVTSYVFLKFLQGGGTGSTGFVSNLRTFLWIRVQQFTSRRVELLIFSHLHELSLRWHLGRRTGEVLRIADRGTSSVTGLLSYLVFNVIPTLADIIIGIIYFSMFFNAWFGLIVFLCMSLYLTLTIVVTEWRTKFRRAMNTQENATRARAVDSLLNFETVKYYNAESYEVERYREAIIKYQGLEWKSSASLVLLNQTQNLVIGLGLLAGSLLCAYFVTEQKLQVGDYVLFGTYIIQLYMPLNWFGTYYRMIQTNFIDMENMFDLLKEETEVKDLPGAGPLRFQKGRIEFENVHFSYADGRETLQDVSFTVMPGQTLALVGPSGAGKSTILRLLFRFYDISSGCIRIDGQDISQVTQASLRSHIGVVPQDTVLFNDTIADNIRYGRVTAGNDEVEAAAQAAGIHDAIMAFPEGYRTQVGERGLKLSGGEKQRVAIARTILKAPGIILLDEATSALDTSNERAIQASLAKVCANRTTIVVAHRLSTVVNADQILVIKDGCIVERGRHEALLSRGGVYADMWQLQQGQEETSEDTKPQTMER
FXN GAA850 act = increases GAA850 frataxin promoter reporter activity | HEK293 lucGAA850 FXN promoter luciferase reporter, 24 h; percent of 10 µM SAHA response | activation, % at 6 µM | 360,000 compounds, 0.56% hits | AID 540364;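 active = activation above the average of all compounds screened plus 3 SD, cutoff fixed separately per campaign, cut at about 7.5% in these data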
AHR act cf = human AHR activation, confirmation. human cells, AHR-responsive luciferase reporter, luminescence. 2,300 compounds, 87% hits. AID 2845. activation, % at 9 µM. shares compounds with AHR act; in the data active = activation above about 49%;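 note: HepG2 hepatoma cells carrying a DRE-driven firefly luciferase reporter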
PXR counter = counter-screen for AHR activators: human PXR activators. shares compounds with AHR act. cell-based PXR reporter, luciferase luminescence. activation, % at 11.6 µM. 2,300 compounds, 88% hits. AID 434939; in the data active = activation above about 11%;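 note: human hepatoma DPX-2 cells expressing full-length human PXR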
Large screens that a line does not name were inactive (follow-up assays come after a bar, where shown).

CCOc1ccccc1NC(=O)c1ccc2nccnc2c1	AHR act 83 | AHR act cf 109
Cc1cc(C)cc(NC(=O)c2oc3ccccc3c2COc2ccccc2)c1	none
O=C(COc1ccc(Br)cc1CNCCc1ccccc1)NCc1ccccc1	AHR act 113.7 | AHR act cf 89.8 | PXR counter 44.2
O=C(Cc1ccsc1)NNC(=O)c1ccc(F)cc1	none
Cc1cccc(C(=O)Nc2ccnc(-c3ccncc3)n2)c1	AHR act 99 | AHR act cf 48 | PXR counter inactive
O=C(/C=C/Nc1ccccc1)c1ccccc1	none
S=c1nc(COc2ccccc2)[nH]c2ccccc12	AHR act 124 | AHR act cf 125 | PXR counter 14
c1cn(CCCNc2ncnc3sc4c(c23)CCC4)cn1	AHR act 128 | AHR act cf 92 | PXR counter 18
Cc1nccc2oc(=O)c(NC(=O)c3ccc(Cl)cc3)cc12	none
CCn1c(=O)c(C)nn2c3ccccc3nc12	none
CCc1nc2oc3ccccc3c(=O)c2c(=O)n1-c1ccccc1	AHR act 99 | AHR act cf 118 | PXR counter 24
Cc1ccc(C(=O)Nc2cccc(C(=O)N3CCN(C)CC3)c2)cc1	none
N=C1S/C(=C\c2ccco2)C(=O)N1c1nccs1	AHR act 112.2 | AHR act cf 111.3 | PXR counter 10.2
O=C(/C(=C(\[O-])c1ccccc1)[n+]1ccc2ccccc2c1)c1ccc(Cl)cc1	AHR act 103 | AHR act cf 92 | PXR counter 54
CCOC(=O)c1c(NC(C)=O)sc2c(O)c(Br)cc(Br)c12	none (no result: HIF activator)
CCOC(=O)c1c(CSc2ccccc2)n(C)c2ccc(O)cc12	none
CC1CN(CC(=O)Nc2cc(S(=O)(=O)N3CCCC3)ccc2Cl)CC(C)O1 (centres undefined)	none (no result: SR-BI uptake up, SR-BI HDL uptake)
C=CCn1c(SCC(=O)Nc2sccc2C(N)=O)nc2sc(C)c(C)c2c1=O	none
COC(=O)C1C2C=CC(C3CC23)C1C(=O)OCC(=O)c1ccc(OC)cc1 (centres undefined)	none
O=C(CSc1nc2c([nH]c3ccccc32)c(=O)n1-c1ccccc1F)NCC1CCCO1 (centres undefined)	AHR act 96.1 | AHR act cf 98.4 | PXR counter 112.2
Cc1ccc(C)c(-c2nc3cc(N)ccc3o2)c1	none
CCOC(=O)Cc1c(C)nc2cc(-c3ccc(C)cc3)[nH]n2c1=O	none
C#CCn1cc(/C=N/NC(=O)c2cc3ccccc3o2)c2ccccc21	AHR act 112.3 | AHR act cf 87.3
CNC(=S)N/N=C/c1cn(CCOc2ccccc2OC)c2ccccc12	AHR act 80 | AHR act cf 62 | PXR counter 110
CCC(=O)Nc1nc(-c2ccccc2)ns1	AHR act 102 | AHR act cf 84 | PXR counter 32
CCN(C(=O)COC(=O)CNC(=O)c1ccccc1C)C1=CCCCC1	none (no result: HIF activator)
Brc1ccc(-c2noc(-c3ccccn3)n2)o1	AHR act 101 | AHR act cf 71 | PXR counter 25
COc1cc(/C=C(/C#N)c2nc3ccccc3[nH]2)ccc1OCC(=O)Nc1ccccc1C(C)C	none
Clc1ccccc1-c1nc(-c2ccc(Br)o2)no1	AHR act 100 | AHR act cf 108 | PXR counter 43
O=C(Nc1cc([N+](=O)[O-])ccc1Cl)c1ccc2c(c1)OCO2	AHR act 105.5 | AHR act cf 100.5 | PXR counter 23.2
CCOc1ccc(OCCn2c(=S)[nH]c3ccccc32)cc1	none (no result: AHR act)
CC(C)(C)c1cnnn1-c1ccc(/C=N/Nc2ccc([N+](=O)[O-])cc2)cc1	AHR act 83 | AHR act cf 55 | PXR counter 35
O=C(O)CC1SC(=Nc2cccc(O)c2)NC1=O (centres undefined)	none (no result: HIF activator)
N#Cc1cccc(-c2nnc(SCc3ccccc3C#N)o2)c1	none
COc1cc(/C=N/NC(=O)c2ccc(COc3cc(C)ccc3C(C)C)cc2)cc(OC)c1O	none
O=C(c1cccnc1)C1Cc2ccccc2C1=O (centres undefined)	none
Cc1ccc2c(c1)c1nnc(SCC(=O)NC3CC3)nc1n2C	AHR act 79 | AHR act cf 100 | PXR counter 19
Cc1nc(-c2cccnc2)sc1C(=O)Nc1ccc(Cl)cc1	AHR act 124.3 | AHR act cf 111.9 | PXR counter 13.2
Cc1c(NC(=O)c2cn3ccccc3n2)cccc1-n1cnnn1	none (no result: SR-BI uptake up, SR-BI HDL uptake)
CSc1nsc(SCC(=O)Nc2nc3ccccc3s2)n1	AHR act 80 | AHR act cf 53 | PXR counter 13
CCN1C[C@@H]2[C@@H]3C(=O)N(Cc4ccccc4)C(=O)[C@@H]3[C@](CC)(C(=O)OC)N2C1=NC1CCCCC1	none (no result: AHR act, HIF activator)
COc1ccc2c(c1)cc(C(=O)O)n2C	none
O=C(N/N=C/c1cn(Cc2ccccc2)c2ccccc12)c1cccnc1	AHR act 85.9 | AHR act cf inactive | PXR counter inactive
COc1cc(C(=O)Nc2cccc(-n3cnnn3)c2)cc(Cl)c1OC	none
CCn1cc(Br)c(C(=O)Nc2ccc(Cl)cc2Cl)n1	AHR act 81.8 | AHR act cf 126.5 | PXR counter 11.3
CCCCN(C)C(=O)C1CCCN(S(=O)(=O)c2ccc3c(c2)CC(C)N3C(=O)C2CC2)C1 (centres undefined)	none
COc1ccc(CC(=O)OCC(=O)Nc2ccc3c(c2)OCCO3)cc1OC	none
N#Cc1c(N)nc2c(c1N)CC(=O)N2c1ccccc1-c1ccccc1	none (no result: SR-BI uptake up, SR-BI HDL uptake)
Cc1ccc([N+](=O)[O-])cc1NC(=O)c1ccc2c(c1)OCO2	AHR act 115.2 | AHR act cf 99.7 | PXR counter 25.4
Cc1cc(C)n(-c2nc3c(c(=O)[nH]c(=O)n3C)n2CC(O)c2ccccc2)n1 (centres undefined)	AHR act 80 | AHR act cf 78 | PXR counter 45
CCCCNC(=S)Nc1cccc2cnccc12	AHR act 89 | AHR act cf 61 | PXR counter 13
Cc1nc2nc(-c3cccnc3)nn2c(C)c1Cl	AHR act 97.8 | AHR act cf 111.9 | PXR counter 29.4
COc1ccccc1-c1nnc(-c2ccc(C)cc2)o1	AHR act 81 | AHR act cf 123 | PXR counter 39
COc1cccc(-n2c(SCC(=O)Nc3cc(C)on3)nc3c([nH]c4ccccc43)c2=O)c1	AHR act 102.8 | AHR act cf 103.4 | PXR counter 63.1
Cc1cc(C)cc(NCc2cc(=O)oc3cc(C)c(O)cc23)c1	none
Cc1nc(C(=O)Nc2ccccc2)sc1C(=O)Nc1ccccc1	SR-BI HDL uptake inconclusive
